Broadly, the ΔTm is the change in melting temperature against a reference sample. The EC50 is the concentration giving half of the maximal effect.

Experiment [1] deals with Nucleic Acid. As to the kind of experiment: Binding affinity to calf thymus DNA assessed as decrease in ethidium bromide fluorescence at 10 uM by HT-FID assay. The class given is nucleic-acid assay. As to conditions: Bos taurus.
The subject of experiment [2] is Nucleic Acid. Nature of the experiment: Binding affinity to poly dA/dT DNA assessed as change in melting temperature by thermal denaturation assay. The class given is nucleic-acid assay.
In experiment [3] the test system is Nucleic Acid. As to the kind of experiment: Binding affinity to G/C-rich DNA oligonucleotide assessed as change in melting temperature by thermal denaturation assay. Format: nucleic-acid assay.
In experiment [4] the test system is Nucleic Acid. As to the kind of experiment: Binding affinity to calf thymus DNA assessed as decrease in ethidium bromide fluorescence by FID assay. The class given is nucleic-acid assay, Bos taurus. In short, it runs like this:
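Concentration-response FID using plate conditions as in the screen (calf thymus DNA, ethidium bromide, Tris buffer). Compound added to final 0.1-50 μM, from gravimetrically prepared stocks. FD50 taken as concentration giving 50% fluorescence decrease within each compound's achievable range; maximum %F decrease measured experimentally.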

Experiment [5] in a line: Cytotoxicity against human SF-767 cells assessed as viable cells after 72 hrs by MTT assay. As to conditions: SF767, 72 h, read-out: LC50 (the source's name). Format: functional. In short, it runs like this: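 SF767 glioblastoma cells, 2000 per well, grown 24 h, then exposed to increasing concentrations of compound for 72 h. Viable cells read by MTT with standard protocols. Media-only blank in each treatment group as background. Run in triplicate. LC50 read graphically from plots of % surviving cells against concentration.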
(Formazan colour is commonly taken as a measure of viable cells.)

*1 amine or outer side, *2 acyl side, *3 side chain or, on linkers, in order; H or OH if unused. Where a SMILES comes first, the peptide text is derived from it. Bridges are numbered along the chain shown (N, C = ends). Roman numbers before positions name the chains, in order. [ ]: non-standard residue; d: D form. Actinocin(1to9) = Cc1c2oc3c(C)ccc(C(=O)[*:2])c3nc-2c(C(=O)[*:1])c(N)c1=O; NMeV = CN[C@H](C(=O)O)C(C)C; Sar = CNCC(=O)O

With `CC(C)c1ccc(CNCCC(c2ccccc2)c2ccco2)cc1` (stereo not drawn), the Binding Decrease in the experiment on Nucleic Acid [1] is 34%. The ΔTm is more than 45 °C with Nucleic Acid [2] and 0 °C with Nucleic Acid [3]. Besides, the EC50 in the experiment on Nucleic Acid [4] stood at 13.5 µM. In experiment [5], the CC50 was found to be 13 µM.
For `CCc1ccc(C2NCc3ccccc3-n3cccc32)cc1` (stereo not drawn) the same measures were 36%, more than 45 °C, 0 °C, 9.4 µM and 35 µM.
With `Cc1c2oc3c(C)ccc(C(=O)N[C@@H]4C(=O)N[C@H](C(C)C)C(=O)N5CCC[C@H]5C(=O)N(C)CC(=O)N(C)[C@@H](C(C)C)C(=O)O[C@@H]4C)c3nc-2c(C(=O)N[C@@H]2C(=O)N[C@H](C(C)C)C(=O)N3CCC[C@H]3C(=O)N(C)CC(=O)N(C)[C@@H](C(C)C)C(=O)O[C@@H]2C)c(N)c1=O` [DACTINOMYCIN] (I: T[dV]P[Sar][NMeV] / II: T[dV]P[Sar][NMeV]; ester I:1-I:C, II:1-II:C; linker I:N-II:N via Actinocin(1to9)), in the experiment on Nucleic Acid [1], the Binding Decrease was determined as 63%. Moreover, the ΔTm was more than 45 °C in the experiment with Nucleic Acid [2] and 10 °C in the experiment with Nucleic Acid [3]. Besides, the EC50 with Nucleic Acid [4] is 4.3 µM.
For `Cn1cc(NC(=O)c2cc(NC(=O)CNC(=N)N)cn2C)cc1C(=O)NCCC(=N)N` [NETROPSIN] the same measures were 32%, 45 °C, 0 °C and 5.1 µM.
For the molecule `Cc1ccc(Nc2nc(N)nc(CN3CCC(Cc4ccccc4)CC3)n2)cc1`, the Binding Decrease with Nucleic Acid [1] was found to be 32%. For the same molecule, the figures for the ΔTm in the experiment with Nucleic Acid [2] and in the experiment with Nucleic Acid [3] were more than 45 °C and 0 °C, respectively. In the experiment with Nucleic Acid [4], the EC50 came out at 5.5 µM. In addition, the CC50 in experiment [5] came out at 26 µM.
In the case of `Cc1cccn2c(=O)c3cc(C(=O)NCCc4ccccc4)c(=N)n(CCc4ccccc4)c3nc12`, in the experiment on Nucleic Acid [1], the Binding Decrease is 22%. Moreover, the ΔTm in the experiment on Nucleic Acid [2] was 0 °C; in the experiment on Nucleic Acid [3], 10 °C. For the same molecule, the EC50 in the experiment with Nucleic Acid [4] worked out at 7.7 µM. Also, in experiment [5], the CC50 is more than 25 µM.
For `CCc1ccc2c(C)nc(NC3=NC(C)(C)C=C(C)N3)nc2c1` the same measures were 40%, 10 °C, 0 °C, 7.7 µM and 2.6 µM.
For `CC(C)c1ccc(CNc2ccc3c(c2)ncn3C)cc1` the same measures were 32%, more than 45 °C, 0 °C, 4.4 µM and 10 µM.
For `CCOC(=O)Cn1c(=N)n(CCOc2cccc(C)c2)c2ccccc21` the same measures were 46%, more than 45 °C, 0 °C, 7.7 µM and more than 50 µM.

Source of the values: ChEMBL document CHEMBL1154974, “Semi-automated high-throughput fluorescent intercalator displacement-based discovery of cytotoxic DNA binding agents from a large compound library” (Bioorg Med Chem Lett, 2010).
